Measurements taken from ChEMBL document CHEMBL1143148, “Influence of heterocyclic and oxime-containing farnesol analogs on quorum sensing and pathogenicity in Candida albicans” (Bioorg Med Chem, 2008).
pIC50: −log10 of the molar value. The source made the active and inactive calls. The rule behind the calls is not given here.

Columns and labels:
Candida albicans [1] = assay: Effect on quorum sensing in Candida albicans assessed as inhibition of germ tube formation; format: functional, organism-based
Procedure, shortened: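 Undifferentiated C. albicans cells inoculated to a final 1–2 × 10⁷ cells/ml in 2.5 mM N-acetyl glucosamine buffered to pH 7. Incubated 4 h at 37 °C with shaking at 200 rpm. Percentage of cells forming germ tubes then scored and inhibition relative to untreated cells taken. Triplicate readings.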

Candida albicans [2] = assay: Effect on rate of cell growth in Candida albicans at > 100 uM; format: functional, organism-based
Mus musculus = assay: Toxicity against ip dosed mouse after 14 days; format: organism-based; conditions: in vivo, 336 h
Candida albicans [3] = assay: Enhancement of pathogen virulence in Candida albicans A72 infected mouse model of disseminated candidiasis assessed as mortality at 20 mM, ip after 60 hrs of infection relative to control; format: functional, organism-based
Procedure, shortened: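 Mice inoculated by tail vein with C. albicans A72 at 5 · 10⁶ or 2 · 10⁶ cells, 45 mice per inoculum, split into 3 groups of 15. Each group received IP 1 ml of either 0.5% Tween 80 in saline (control) or a 20 mM analog solution in 0.5% Tween 80 in sterile nonpyrogenic saline. Mortality was followed over time.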

Candida albicans [4] = assay: Protection against Candida albicans A72 infected mouse model of disseminated candidiasis assessed as mortality at 20 mM, ip; format: functional, organism-based
Procedure, shortened: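 Mice inoculated by tail vein with C. albicans A72 at 5 × 10⁶ or 2 × 10⁶ cells, 15 per group. Each got 1 ml IP of a 20 mM analog solution in 0.5% Tween 80 in saline, or a vehicle control injection. Mortality followed over time.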

| SMILES | pIC50 (Candida albicans [1]) | Activity (Candida albicans [2]) | Activity (Mus musculus) | Activity (Candida albicans [3]) | Activity (Candida albicans [4]) |
| --- | --- | --- | --- | --- | --- |
| CC(C)=CCC/C(C)=C/CSc1c[nH]nn1 | 5.52 | – | – | – | – |
| CO/N=C/C=C(\C)CC/C=C(\C)CCC=C(C)C | ≤ 4.00 | inactive | – | – | – |
| CC(C)=C/C=C/C(C)=C/C=C/C(C)=C/C=N/O | 5.00 | inactive | – | – | – |
| CCCCCCCCCc1nnn[nH]1 | 5.52 | inactive | Non-toxic | – | – |
| CC(C)=CCC/C(C)=C/Cc1nnn[nH]1 | < 4.30 | inactive | – | – | – |
| CC(C)=CCC/C(C)=C/CC/C(C)=C/C=N/O | 5.30 | inactive | Toxic | – | – |
| CC(C)=CCC/C(C)=C/CSc1ncc[nH]1 | < 4.30 | – | – | – | – |
| C(=C\c1nn[nH]n1)/c1ccccc1 | 5.00 | inactive | – | – | – |
| CC(C)=CCC/C(C)=C/CSc1nn[nH]n1 | < 4.30 | – | – | – | – |
| CC(C)=CCC/C(C)=C/CC/C(C)=C/CO [FARNESOL] | 6.00 | inactive | Non-toxic | – | – |
| CC(C)=CCC/C(C)=C/CCc1c[nH]nn1 | 6.00 | – | – | – | – |
| CC(C)=CCC/C(C)=C/CCc1nnn[nH]1 | 5.15 | inactive | Non-toxic | Active | inactive |
| CC(C)=CCC/C(C)=C/CSc1nc[nH]n1 | 6.00 | – | Non-toxic | – | inactive |
